The subject of experiment [1] is chloroquine-resistant P. falciparum Dd2 cells. Put plainly: Antiplasmodial dose-response, cell-based SYBR Green I assay, Dd2. Details: species or system Plasmodium falciparum. A digest of the protocol:
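Chloroquine-resistant P. falciparum Dd2 cultures were tested in dose–response with a cell-based SYBR Green I growth assay to obtain EC50. Each reported value comes from three independent experiments.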

Another experiment relates to HepG2 cells. Put plainly: Cytotoxicity against HepG2. The class given is cell-based. Conditions: Homo sapiens, HepG2, read-out: EC50 HepG2 cells.

“Also recorded” adds a separate entry of the source.

The text below walks through data of PMC7346850 (ACS infectious diseases, 2020).

As a reminder, the EC50 is the concentration giving half of the maximal effect. Consider `COC(=O)[C@@H]1[C@H]2C[C@H]3c4[nH]c5ccccc5c4CCN3C[C@@H]2CC[C@@H]1O` [Y, yohimbine], for which the “antiplasmodial activity (in words)” value in experiment [1] (P. falciparum Dd2 cells) is “no antiplasmodial activities; also recorded: no antiplasmodial activity”. The EC50 in experiment [1] (Plasmodium falciparum, DD2, read-out: EC50 Dd2 cells) was 76.7 ± 0.74 µM; in the experiment with HepG2 cells, more than 100 µM.
